# From ChEMBL document CHEMBL3593243, “Discovery of novel, potent, selective and cellular active ADC type PTP1B inhibitors via fragment-docking-oriented de novel design” (Bioorg Med Chem, 2015)
# The source made the active and inactive calls. The calls are words filed in the database; no cut-off is given here.
# How the values were obtained:
# [1] = target: T1, Tyrosine-protein phosphatase non-receptor type 11 (Homo sapiens) (UniProt Q06124); test: Inhibition of SHP2 (unknown origin) using pNPP as substrate at 25 uM relative to control
# T1 sequence (whole entry): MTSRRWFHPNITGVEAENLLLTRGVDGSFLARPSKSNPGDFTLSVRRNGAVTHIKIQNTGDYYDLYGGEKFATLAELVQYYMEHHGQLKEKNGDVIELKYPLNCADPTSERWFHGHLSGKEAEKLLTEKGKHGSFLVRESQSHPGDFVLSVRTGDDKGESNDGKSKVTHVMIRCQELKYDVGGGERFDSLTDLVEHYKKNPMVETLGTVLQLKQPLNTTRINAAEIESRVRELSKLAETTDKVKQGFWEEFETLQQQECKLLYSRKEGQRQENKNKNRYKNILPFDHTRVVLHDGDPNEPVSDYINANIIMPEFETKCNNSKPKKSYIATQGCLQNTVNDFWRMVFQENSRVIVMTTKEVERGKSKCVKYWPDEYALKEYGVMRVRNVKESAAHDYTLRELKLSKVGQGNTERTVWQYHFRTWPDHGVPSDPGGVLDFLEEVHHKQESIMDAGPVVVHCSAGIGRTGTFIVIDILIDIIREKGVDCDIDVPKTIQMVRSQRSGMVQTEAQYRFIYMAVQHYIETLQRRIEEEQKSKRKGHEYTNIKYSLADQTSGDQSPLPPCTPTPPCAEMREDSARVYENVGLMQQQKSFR
# Homo sapiens = species: Homo sapiens; test: Selectivity ratio of IC50 for TCPTP (unknown origin) to IC50 for recombinant PTP1B (unknown origin)
# In short: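 Ratio of TCPTP to PTP1B IC50. Both enzymes (PTP1B at 30 nM recombinant) assayed with 2 mM pNPP, 1 mM DTT, 1 mM EDTA, pH 6.5, 30 min at 37 °C, NaOH stop, A405; IC50 by logit method, triplicate for PTP1B.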
# [2] = target: Receptor-type tyrosine-protein phosphatase F (Homo sapiens) (UniProt P10586); test: Inhibition of LAR (unknown origin) using pNPP as substrate at 25 uM relative to control
# [3] = target: Tyrosine-protein phosphatase non-receptor type 6 (Homo sapiens) (UniProt P29350); test: Inhibition of SHP1 (unknown origin) using pNPP as substrate at 25 uM relative to control
# CHO = test: Inhibition of PTP1B in CHO cells transfected with human insulin receptor-beta assessed as increase in insulin-mediated tyrosine phosphorylation of insulin receptor-beta at 25 to 50 uM preincubated for 4 hrs followed by insulin stimulation measured after 10 mins by Western blot analysis; format: cell-based; conditions: Cricetulus griseus
# In short: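 CHO cells in F12/10% FBS transfected 8 h with 2 µg human IR plasmid, reseeded and grown 24 h at 37 °C, 5% CO2. Serum-starved 2 h, compound 4 h, then 10 nM insulin 10 min. Lysates (Triton/HEPES pH 7.4 buffer) run on SDS-PAGE, blotted with PY-20 and β-actin.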
# [4] = target: T2, Tyrosine-protein phosphatase non-receptor type 1 (Homo sapiens) (UniProt P18031); test: Competitive inhibition of recombinant PTP1B (unknown origin) assessed as pNPP hydrolysis at 0.1 to 0.8 uM after 30 mins by Lineweaver-Burk plot analysis
# T2 sequence (whole entry): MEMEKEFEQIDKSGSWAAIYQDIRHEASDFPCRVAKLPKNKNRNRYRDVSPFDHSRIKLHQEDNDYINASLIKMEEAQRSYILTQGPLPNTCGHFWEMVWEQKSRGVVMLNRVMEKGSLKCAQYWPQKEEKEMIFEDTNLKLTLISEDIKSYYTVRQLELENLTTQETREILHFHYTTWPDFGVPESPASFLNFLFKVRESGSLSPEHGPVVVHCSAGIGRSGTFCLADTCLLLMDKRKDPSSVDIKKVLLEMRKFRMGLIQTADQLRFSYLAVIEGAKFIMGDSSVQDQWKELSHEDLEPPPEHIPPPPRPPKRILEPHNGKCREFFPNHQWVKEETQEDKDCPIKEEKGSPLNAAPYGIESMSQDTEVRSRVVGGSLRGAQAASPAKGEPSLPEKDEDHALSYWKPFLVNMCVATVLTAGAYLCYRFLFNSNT
# In short: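 Kinetics in 100 µL of 50 mM MOPS pH 6.5 with 30 nM recombinant PTP1B. pNPP in 2-fold dilutions from 64 mM, inhibitor at 0.1–0.8 µM (0 as reference). Km and Vmax from Michaelis–Menten fits; mechanism judged by Lineweaver–Burk double-reciprocal plots.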
# [5] = target: T3, Tyrosine-protein phosphatase non-receptor type 2 (Homo sapiens) (UniProt P17706); test: Inhibition of TCPTP (unknown origin) assessed as pNPP hydrolysis at 25 uM after 30 mins relative to control
# T3 sequence (whole entry): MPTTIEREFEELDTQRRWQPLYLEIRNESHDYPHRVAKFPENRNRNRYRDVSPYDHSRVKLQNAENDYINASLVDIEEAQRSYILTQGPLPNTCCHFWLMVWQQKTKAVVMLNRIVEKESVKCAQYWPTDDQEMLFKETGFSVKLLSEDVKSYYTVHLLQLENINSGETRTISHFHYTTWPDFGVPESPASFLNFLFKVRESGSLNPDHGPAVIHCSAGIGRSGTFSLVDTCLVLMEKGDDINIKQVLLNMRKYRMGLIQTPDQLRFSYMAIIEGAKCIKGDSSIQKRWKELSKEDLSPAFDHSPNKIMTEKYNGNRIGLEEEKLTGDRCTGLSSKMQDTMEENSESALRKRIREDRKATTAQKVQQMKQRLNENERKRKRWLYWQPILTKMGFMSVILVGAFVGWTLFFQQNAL
# Sequence of Receptor-type tyrosine-protein phosphatase F (Homo sapiens) (P10586 whole entry): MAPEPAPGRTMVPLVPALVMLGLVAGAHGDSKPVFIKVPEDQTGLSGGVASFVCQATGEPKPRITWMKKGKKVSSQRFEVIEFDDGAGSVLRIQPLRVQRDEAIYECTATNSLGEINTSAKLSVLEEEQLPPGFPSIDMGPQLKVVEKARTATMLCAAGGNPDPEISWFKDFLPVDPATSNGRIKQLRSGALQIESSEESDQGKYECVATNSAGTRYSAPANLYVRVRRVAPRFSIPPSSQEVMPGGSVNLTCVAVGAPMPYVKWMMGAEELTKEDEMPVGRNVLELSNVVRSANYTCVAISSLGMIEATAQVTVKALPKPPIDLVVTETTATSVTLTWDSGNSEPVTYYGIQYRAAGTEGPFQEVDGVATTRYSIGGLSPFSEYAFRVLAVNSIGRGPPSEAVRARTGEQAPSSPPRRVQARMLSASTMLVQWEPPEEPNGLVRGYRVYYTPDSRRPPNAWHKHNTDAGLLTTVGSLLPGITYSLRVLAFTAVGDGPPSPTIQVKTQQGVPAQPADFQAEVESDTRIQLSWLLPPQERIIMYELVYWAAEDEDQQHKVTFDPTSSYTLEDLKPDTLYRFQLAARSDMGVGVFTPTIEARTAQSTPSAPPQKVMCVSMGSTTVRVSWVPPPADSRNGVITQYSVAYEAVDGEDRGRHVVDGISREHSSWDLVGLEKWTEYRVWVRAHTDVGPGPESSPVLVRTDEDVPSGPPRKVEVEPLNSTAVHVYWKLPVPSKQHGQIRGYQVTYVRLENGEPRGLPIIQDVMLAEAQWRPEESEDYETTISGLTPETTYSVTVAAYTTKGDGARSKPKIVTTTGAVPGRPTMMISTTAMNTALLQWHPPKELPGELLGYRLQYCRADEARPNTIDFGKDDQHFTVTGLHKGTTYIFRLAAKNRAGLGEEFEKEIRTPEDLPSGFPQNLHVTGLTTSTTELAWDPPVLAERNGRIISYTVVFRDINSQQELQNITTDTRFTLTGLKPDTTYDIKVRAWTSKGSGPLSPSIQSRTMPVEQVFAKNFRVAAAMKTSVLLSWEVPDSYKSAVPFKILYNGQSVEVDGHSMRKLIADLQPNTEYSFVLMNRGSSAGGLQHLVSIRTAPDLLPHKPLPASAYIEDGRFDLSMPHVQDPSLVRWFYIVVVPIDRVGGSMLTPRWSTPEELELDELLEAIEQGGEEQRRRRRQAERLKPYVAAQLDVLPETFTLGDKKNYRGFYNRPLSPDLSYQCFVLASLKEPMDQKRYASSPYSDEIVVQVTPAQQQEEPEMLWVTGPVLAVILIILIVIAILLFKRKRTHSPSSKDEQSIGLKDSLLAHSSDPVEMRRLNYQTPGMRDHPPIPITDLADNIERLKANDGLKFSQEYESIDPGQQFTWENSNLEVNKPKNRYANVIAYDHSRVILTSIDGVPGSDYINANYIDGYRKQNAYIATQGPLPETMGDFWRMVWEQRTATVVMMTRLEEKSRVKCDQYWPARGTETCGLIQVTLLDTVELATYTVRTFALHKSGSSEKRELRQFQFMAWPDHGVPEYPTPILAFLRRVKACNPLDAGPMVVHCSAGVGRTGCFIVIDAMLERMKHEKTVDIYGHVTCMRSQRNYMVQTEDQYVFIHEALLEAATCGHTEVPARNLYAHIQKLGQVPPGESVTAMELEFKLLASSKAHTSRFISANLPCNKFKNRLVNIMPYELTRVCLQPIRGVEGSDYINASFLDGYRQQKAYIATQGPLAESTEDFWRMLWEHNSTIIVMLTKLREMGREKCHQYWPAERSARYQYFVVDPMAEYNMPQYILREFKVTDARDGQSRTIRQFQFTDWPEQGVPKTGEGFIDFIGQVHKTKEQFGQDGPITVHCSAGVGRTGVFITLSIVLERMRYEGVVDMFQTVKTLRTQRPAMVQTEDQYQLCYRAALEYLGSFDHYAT
# Sequence of Tyrosine-protein phosphatase non-receptor type 6 (Homo sapiens) (P29350 whole entry): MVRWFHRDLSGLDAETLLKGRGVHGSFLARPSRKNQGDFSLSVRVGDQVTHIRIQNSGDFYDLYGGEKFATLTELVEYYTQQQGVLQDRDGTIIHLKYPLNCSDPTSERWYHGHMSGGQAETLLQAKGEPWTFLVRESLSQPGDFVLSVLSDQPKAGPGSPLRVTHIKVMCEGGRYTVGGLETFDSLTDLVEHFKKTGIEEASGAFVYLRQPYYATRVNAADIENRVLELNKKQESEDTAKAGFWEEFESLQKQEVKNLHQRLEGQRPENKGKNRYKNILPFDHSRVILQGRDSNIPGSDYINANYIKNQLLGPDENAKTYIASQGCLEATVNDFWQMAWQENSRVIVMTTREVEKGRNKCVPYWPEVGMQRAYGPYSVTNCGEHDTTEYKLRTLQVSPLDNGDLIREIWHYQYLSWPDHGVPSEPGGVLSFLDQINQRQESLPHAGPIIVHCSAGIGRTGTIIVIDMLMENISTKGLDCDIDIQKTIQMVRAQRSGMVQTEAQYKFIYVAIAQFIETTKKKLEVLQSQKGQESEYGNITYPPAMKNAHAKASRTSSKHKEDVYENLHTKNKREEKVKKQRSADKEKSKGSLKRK
inhibition [1],Ratio IC50 (Homo sapiens),inhibition [2],inhibition [3],inhibition [4],inhibition [5],Compound,inhibition (CHO)
< 50%,16,< 50%,< 50%,,,CCOc1cc(NS(C)(=O)=O)c(OCC)cc1CNC(=O)Nc1ccc(C)cc1,
< 50%,6,< 50%,,,,CCOc1cc(NS(C)(=O)=O)c(OCC)cc1CNC(=O)Nc1ccc(Br)cc1,
< 50%,> 120,< 50%,,Active,< 50%,CCOc1cc(NS(C)(=O)=O)c(OCC)cc1CNC(=O)Nc1ccc(OC)cc1,Active
